What is called inhibition is the change of the read-out against control, counted positive when it falls.

Molecules are shown by their SMILES. Out of some 330,000 compounds screened, about 1,100 (0.33%) were called active. Only a selection was taken, and actives are over-represented in it overall. Values without a mark were called inactive.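 Rule for the calls: active = mean inhibition over replicate wells above about 20% (limit read from the data); inactive = the rest.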

Drawing on PubChem BioAssay AID588478 (ICCB-Longwood Screening Facility, Harvard Medical School, 2011), this text covers inhibition for 87 compounds.

Chain of Ubiquitin carboxyl-terminal hydrolase isozyme L5 (Homo sapiens) (Q9Y5K5 whole entry, looked up): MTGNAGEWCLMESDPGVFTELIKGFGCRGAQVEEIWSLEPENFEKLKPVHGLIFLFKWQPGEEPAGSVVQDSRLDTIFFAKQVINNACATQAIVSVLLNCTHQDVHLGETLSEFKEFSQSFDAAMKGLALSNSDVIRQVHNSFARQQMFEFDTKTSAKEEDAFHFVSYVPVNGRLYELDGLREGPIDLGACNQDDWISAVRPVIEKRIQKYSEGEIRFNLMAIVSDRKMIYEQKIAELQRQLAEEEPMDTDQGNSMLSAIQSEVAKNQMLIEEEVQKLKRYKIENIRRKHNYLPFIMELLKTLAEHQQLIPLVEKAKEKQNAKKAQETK

The assay has as its target Ubiquitin carboxyl-terminal hydrolase isozyme L5 (Homo sapiens) (UniProt Q9Y5K5). Kind of assay: inhibitors of human UCH37 deubiquitinase, primary screen, biochemical, Ub-AMC cleavage, fluorescence (AID 588478).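 Note: 0% = compound-free wells with enzyme and 100% = wells lacking proteasome.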 As to conditions: purified proteasome/UCH37, Ub-AMC cleavage fluorescence; active compounds read high; concentration not given here. Put shortly:
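Reagent: Ub-AMC substrate; assay system: Proteasome-associated human UCH37 deubiquitinase; controls: no-proteasome and no-compound wells; read-out: % inhibition of Ub-AMC cleavage fluorescence; timing: 30 min preincubation with enzyme, 25 min cleavage at room temperature; signal: AMC fluorescence from Ub-AMC cleavage, excitation 355 nm, emission 460 nm; buffer or medium: Tris-HCl pH 7.4 plus ovalbumin, ATP-MgCl2, DTT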
`CCN(CC)CCCC(C)n1c2nc(=O)[nH]c(=O)c-2nc2cc(Cl)ccc21` (configuration not stated): the inhibition was 76% (active).
For `CCCC=NNc1nnc(Cc2ccc(OC)c(OC)c2)c(=O)[nH]1`, the inhibition is 2.12%.
As for `Oc1ccc(N=Nc2nccs2)c(O)c1`, the inhibition is 24.4% (active).
As for `CC(=NNc1ccccc1C(=O)O)c1cccs1`, the inhibition was 10.1%.
Take `CC(C)CC[n+]1ccn(C2=C([O-])c3ccccc3C(=O)/C2=N\S(=O)(=O)c2ccccc2)c1`: the inhibition is 32.4% (active).
For the compound `CC(C)[C@H](NC(=O)OCc1ccccc1)C(=O)OCc1ccccc1`, the inhibition was 0.329%.
Turning to `COc1ccc(C(C)=NNC(=O)c2ccc(N(C)C)cc2)cc1`, the inhibition is 3.67%.
Turning to `CC(Oc1ccc(Cl)cc1)C(=O)NN=Cc1ccsc1` (configuration not stated), the inhibition was 0.279%.
Consider `Oc1ccc(C=NNC(=S)Nc2cccnc2)c(O)c1O`, for which the inhibition is 22.7% (active).
As for `COc1ccc(CNC(=O)C2(CC3CC(c4ccccc4)=NO3)CCN(C(=O)c3cccc(O)c3)CC2)cc1` (configuration not stated), the inhibition was 4.4%.
As for `CON=C(C(=O)N[C@@H]1C(=O)N2C(C(=O)O)=C(COC(N)=O)CS[C@H]12)c1ccco1`, the figure is -2.85%.
`CCCn1c(C2CCCN2c2nc(-c3ccc(C)cc3)cs2)nc2cc(Cl)c(N3CCCCC3)cc21` (configuration not stated): the inhibition was 3.86%.
Regarding `O=C1C(Cl)=C(Oc2ccccc2)C(=O)c2ccccc21`, the inhibition was 73.8% (active).
For the compound `CC(C)(C)n1c(=O)[nH]c2c(c1=O)CCC2`, the inhibition is -4.38%.
In the case of `CCCCCCCNC(=O)C1(CC2CC(c3cccc(Br)c3)=NO2)CCN(C(=O)c2cc(OCC)c(OCC)c(OCC)c2)CC1` (configuration not stated), the inhibition is 3.99%.
For `O=C1NNC(c2ccccc2)=N/C1=C\c1ccc(Cl)cc1`, the inhibition was 21.1% (active).
For the compound `CC(OC(=O)c1ccc(Cl)cc1O)C(=O)NCCC1=CCCCC1` (configuration not stated), the inhibition is -2.32%.
For `Cc1ccc2nc(C(Cl)(Cl)Cl)nc(NN=Cc3ccc([N+](=O)[O-])cc3)c2c1`, the inhibition is -0.00251%.
Turning to `CC(=O)NC(=S)Nc1ccc(NC(=S)NC(=O)c2ccc([N+](=O)[O-])cc2)cc1`, the inhibition was 5.88%.
For the compound `COc1ccc2ccccc2c1C=NNC(=S)Nc1cc(S(=O)(=O)N2CCOCC2)ccc1N1CCOCC1`, the inhibition was -8.36%.
Regarding `CC[n+]1cc(C)ccc1/C=C/c1ccc(N(C)C)cc1`, the inhibition is 20.6% (active).
For `Cc1[nH][nH]c(=O)c1C(c1ccc(-c2ccc(Cl)cc2)o1)c1c(C)[nH][nH]c1=O`, the inhibition was 42.6% (active).
The same measure for `C#CCOCCOCCOCCNc1nc(N2CCN(C(=O)[C@H](C(C)C)n3cc(CCO)nn3)CC2)nc(N2CCN(C(=O)[C@H](C(C)C)n3cc(CCO)nn3)CC2)n1`: 0.233%; for `COC(=O)NN=C(C)c1cccs1`: 2.45%; for `COc1ccc(C=NNc2nncn2N)cc1Br`: 14.1%.
Consider `O=C(NN=Cc1cc2cc3c(cc2nc1Cl)OCO3)c1ccncc1`, for which the inhibition is -62.6%.
As for `O=C(c1ccc2c(c1)OCO2)N1CCN(C(=O)c2ccco2)CC1`, the figure is 0.962%; as for `C(=Nn1cnnc1)c1ccc(OCc2cccc3ccccc23)cc1`, 2.25%; as for `Cc1ccc(C=NN2CCN(Cc3ccccc3)CC2)o1`, 1.82%.
In the case of `O=C(OCC(=O)N1CCN(c2ccccc2)CC1)c1ccc([N+](=O)[O-])s1`, the inhibition is 61.3% (active).
Take `COc1ccc(C(C)=NNC(=O)CN(c2ccc(OC)cc2)S(=O)(=O)c2ccccc2)cc1`: the inhibition is 3.13%.
As for `CCN(CC)C(=O)c1nc[nH]c1C(=O)N(C)Cc1ccccc1`, the inhibition is 26.1% (active).
Regarding `CC(=NNc1ccccc1)c1c(O)cc(C)oc1=O`, the inhibition was 2.24%.
The same measure for `CC(C)(C)OC(=O)NCCC(=O)NN=Cc1ccc2nccnc2c1`: 3.74%; for `CC1(OC(=O)CCc2ccccc2)C(=O)C=C2C=C(c3ccc(C#N)cc3)N(CCc3ccccn3)C=C2C1=O` (configuration not stated): 0.0366%; for `Clc1ccc(-c2csc(NN=Cc3cccnc3)n2)cc1`: 7.34%.
As to `CON=CCc1oc(=O)c(NC(=O)c2ccccc2)cc1C(=O)OC`, the inhibition is 1.47%.
For `CN(Cc1ccccc1)C(=O)c1cccc(C(=O)N(C)Cc2ccccc2)c1`, the inhibition was 0.499%.
As for `CCOC(=O)N1CCN(C(=O)C(C)NC(=O)c2ccco2)CC1` (configuration not stated), the inhibition is 1.14%.
For the compound `O=C(Cc1ccccc1)NNC(=O)C1CCN(c2ncccn2)CC1`, the inhibition was -5.78%.
The same measure for `Cc1ccc(NC(=O)ON=Cc2ccc(F)cc2)cc1`: 5.21%.
In the case of `O=C(NC1CCCCC1)c1ccc(-c2ccc(Cl)cc2)o1`, the inhibition was 1.6%.
Consider `Cc1ccc(C=NNC(=O)CSc2nc3ccccc3c(=O)n2-c2ccccc2)s1`, for which the inhibition was 4.54%.
In the case of `C=CCc1c(C)nc(-c2ccccc2)nc1NN=C(C)c1ccc(N)cc1`, the inhibition is 5.32%.
For `O=C1C=C(NS(=O)(=O)c2ccccc2)C(=O)c2ccccc21`, the inhibition was 16.2%.
Consider `COc1ccc(CC(=O)Nc2cccc(C(C)=NNC(=O)c3cccc([N+](=O)[O-])c3)c2)cc1`, for which the inhibition is 2.24%.
The same measure for `O=C(NN=Cc1ccco1)c1cc(=O)[nH]c2ccccc12`: 7.58%; for `CC(=NNC(=O)Cc1c[nH]c2ccccc12)c1ccc2ccccc2c1`: -2.68%; for `Cc1cnc(NC(=O)c2ccccn2)s1`: 2.76%.
`CC(C)COc1ccc(C(=O)OCC(=O)NCCC2=CCCCC2)cc1`: the inhibition was 1.87%.
The same measure for `Cn1cc([N+](=O)[O-])c(C(=O)NN=Cc2ccc([N+](=O)[O-])cc2)n1`: 11.9%.
As for `O=c1ccc2c(-c3ccccc3S(=O)(=O)O)c3ccc(O)c(O)c3oc-2c1O`, the figure is 29% (active); as for `C=CCN1C=C2C(=O)C(C)(OC(=O)CCc3ccccc3)C(=O)C=C2C=C1c1ccc(C#N)cc1` (configuration not stated), -31%; as for `Cc1cc(Nc2ccc(C(=O)N3CCCCC3)cc2)c2cccc(C)c2n1`, 7.53%.
For `Cc1ccc(-c2csc(N3CCN(c4cc5c(cc4Cl)nc(-c4ccncc4)n5CCOCCO)CC3)n2)cc1`, the inhibition is -1.15%.
As for `O=c1[nH]c(CSc2ccccc2)nc2c1oc1ccccc12`, the figure is 3.26%; as for `CCC(C)C(C)=NNC(=O)c1ccc(COc2ccc(Cl)c(C)c2)cc1` (configuration not stated), 1.66%.
As for `O=C1/C(=C\Nc2ccccc2)CCN1c1ncccn1`, the inhibition was 21% (active).
Regarding `O=C(NN=Cc1cccs1)c1cc(-c2ccc(Cl)s2)[nH]n1`, the inhibition is 4.08%.
On to `COc1ccccc1C=NNc1cc(C)nc2ccc(C)cc12`, for which the inhibition is -45.9%.
As to `Cc1ccc(C=NNC(=O)c2cc([N+](=O)[O-])cc([N+](=O)[O-])c2)o1`, the inhibition is 5.25%.
Take `CC(=O)NC1CCCN(O)C(=O)C=C(C)CCOC(=O)C(NC(C)=O)CCCN(O)C(=O)C=C(C)CCOC(=O)C(NC(C)=O)CCCN(O)C(=O)C=C(C)CCOC1=O` (configuration not stated): the inhibition was -0.932%.
The same measure for `CC(=NNc1cc(N2CCOCC2)ncn1)c1ccccc1`: 2.94%; for `CSc1cc(C=NO)c(SC)s1`: 3.15%; for `CCOC(=O)c1cccc(NC(=O)CCn2nnc3ccccc32)c1`: 0.741%.
As for `CCCn1nc(Oc2nc(NC(C)C)nc(N(C)C)n2)ccc1=O`, the figure is 6.24%; as for `C/C(C=NNC(=O)c1ccc2nc[nH]c2c1)=C/c1ccccc1`, 5.71%; as for `CCOC(=O)c1c(C)[nH]c2c1-c1ccccc1C(=O)C2=O`, 72.6% (active).
Consider `COc1ccc(Br)cc1C=Nn1c(COc2ccccc2)n[nH]c1=S`, for which the inhibition is 3.72%.
Take `N#CC(=NNc1cc(Cl)cc(Cl)c1)c1nnc2n1CCCCC2`: the inhibition was 3.3%.
Take `CCCCCCC(=O)NN=CCc1ccccc1`: the inhibition was 0.89%.
As for `COc1ccc(OCC(=O)NN=C(C)CC(=O)Nc2ccc(OC)cc2[N+](=O)[O-])cc1`, the inhibition was 5.56%.
For the compound `COc1ccc(S(=O)(=O)NCCCc2ccccc2)cc1`, the inhibition is 4.02%.
For the compound `Nc1nnnn1N=Cc1cc(Cl)ccc1O`, the inhibition is -10.7%.
Consider `O=C1C(Cl)=C(N2CCOCC2)C(=O)N1c1ccccc1`, for which the inhibition was 3.48%.
Turning to `COc1cc(NC(=O)COC(=O)c2ccc([N+](=O)[O-])s2)cc(OC)c1OC`, the inhibition is 70.6% (active).
Take `Cc1cc(C(=O)NN=C2CC(=O)CC(C)(C)C2)c2ccccc2n1`: the inhibition was 6.67%.
On to `Cc1nn(Cc2ccc(Cl)cc2Cl)c(Cl)c1C=NNC(=O)CNc1cccc(C(F)(F)F)c1`, for which the inhibition is 5.09%.
As for `CC(=O)n1cc(C=NNC(=O)c2ccc(Cl)cc2)c2ccccc21`, the figure is 2.16%; as for `CCSc1nc(C)nc2c1oc1ccccc12`, 22.4% (active); as for `CC(=NNC(=O)c1nnn(-c2nonc2N)c1CSc1ccc(Cl)cc1)c1ccco1`, 0.0783%.
On to `S=c1[nH]nc(-c2ccccc2)n1N=Cc1ccc(-c2ccccc2Cl)o1`, for which the inhibition was 5.56%.
On to `CCN1C[C@@H]2[C@@H]3C(=O)N(Cc4ccccc4)C(=O)[C@@H]3[C@](Cc3ccccc3)(C(=O)OC)N2C1=NC1CCCCC1`, for which the inhibition is -0.224%.
Take `Cc1cc(C)c[n+](-c2[nH]c(=O)sc2C=NNC([S-])=Nc2ccccc2)c1`: the inhibition is 23% (active).
Consider `CN=C1C=C/C(=N/N=c2\ccn(O)cc2C)C=C1C`, for which the inhibition was 23.6% (active).
For the compound `CN(C)/C=C(\C#N)C(=O)NN=Cc1ccccc1`, the inhibition is 6.55%.
Turning to `CC1(C)CC(=O)CC(=NNC(=O)c2ccc(-c3ccccc3)cc2)C1`, the inhibition is 3.09%.
